Reference: ChEMBL document CHEMBL1153313, “Fluorinated 9H-xanthene-9-carboxylic acid oxazol-2-yl-amides as potent, orally available mGlu1 receptor enhancers” (Bioorg Med Chem Lett, 2009)

Tests used:
[1] = molecular target: T1, Metabotropic glutamate receptor 1 (Rattus norvegicus, UniProt P23385); assay: Agonist activity at rat mGlu1 receptor expressed in CHO cells assessed as potentiation of glutamate-activated K+ currents by electrophysiology
[2] = molecular target: Metabotropic glutamate receptor 1 (Rattus norvegicus) (UniProt P23385); assay: Agonist activity at rat mGlu1 receptor expressed in HEK293 cells assessed as increase in intracellular calcium by FLIPR assay relative to control; format: functional, cell-based; set-up: concentration or dose not given beside the values
Sequence of Metabotropic glutamate receptor 1 (Rattus norvegicus) (P23385 19-1199 limits assumed): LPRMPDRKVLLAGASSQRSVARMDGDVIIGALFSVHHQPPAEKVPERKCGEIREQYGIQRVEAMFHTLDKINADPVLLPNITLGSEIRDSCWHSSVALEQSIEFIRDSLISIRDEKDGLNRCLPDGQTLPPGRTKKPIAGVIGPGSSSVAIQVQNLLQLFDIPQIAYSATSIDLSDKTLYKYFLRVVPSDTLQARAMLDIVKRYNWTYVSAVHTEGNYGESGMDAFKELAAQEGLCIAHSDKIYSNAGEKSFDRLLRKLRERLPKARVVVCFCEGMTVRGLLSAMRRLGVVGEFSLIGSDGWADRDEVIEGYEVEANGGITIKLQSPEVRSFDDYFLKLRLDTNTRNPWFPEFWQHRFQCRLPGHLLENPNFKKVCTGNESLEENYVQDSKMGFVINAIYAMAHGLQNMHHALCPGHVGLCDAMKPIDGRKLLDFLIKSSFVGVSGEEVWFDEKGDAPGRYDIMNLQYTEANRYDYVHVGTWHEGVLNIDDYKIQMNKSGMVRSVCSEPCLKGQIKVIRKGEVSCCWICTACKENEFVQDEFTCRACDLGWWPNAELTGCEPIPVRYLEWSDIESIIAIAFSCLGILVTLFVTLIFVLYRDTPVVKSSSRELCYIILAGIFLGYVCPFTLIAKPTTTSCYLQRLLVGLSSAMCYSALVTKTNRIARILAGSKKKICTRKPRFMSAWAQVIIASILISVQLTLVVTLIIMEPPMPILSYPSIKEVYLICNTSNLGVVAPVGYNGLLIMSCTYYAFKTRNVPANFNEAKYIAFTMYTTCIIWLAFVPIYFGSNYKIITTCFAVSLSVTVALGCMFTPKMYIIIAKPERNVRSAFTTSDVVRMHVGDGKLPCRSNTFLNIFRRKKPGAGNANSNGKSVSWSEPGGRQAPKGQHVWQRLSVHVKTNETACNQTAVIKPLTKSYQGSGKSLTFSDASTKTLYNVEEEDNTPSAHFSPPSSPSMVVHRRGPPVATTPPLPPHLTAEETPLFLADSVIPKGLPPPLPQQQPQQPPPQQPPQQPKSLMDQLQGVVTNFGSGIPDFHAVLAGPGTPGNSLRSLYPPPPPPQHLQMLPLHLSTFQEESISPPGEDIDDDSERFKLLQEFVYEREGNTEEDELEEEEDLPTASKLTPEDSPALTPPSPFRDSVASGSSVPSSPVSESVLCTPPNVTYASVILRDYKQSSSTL
Summary of the method: (§1)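 Rat mGlu1a transiently transfected into HEK-293 cells, which were loaded with Fluo-3 AM for 1 h and then washed 4 times in assay buffer (DMEM with Hank's salts, 20 mM HEPES). [Ca2+]i was read on a fluorometric imaging plate reader and converted to fluorescence ratios. EC50 is the mean of separate values from at least three individual experiments.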

[3] = molecular target: Metabotropic glutamate receptor 1 (Rattus norvegicus) (UniProt P23385); assay: Agonist activity at rat mGlu1 receptor expressed in CHO cells assessed as […] of glutamate-activated K+ currents by electrophysiology relative to glutamate; format: functional, cell-based; set-up: concentration or dose not given beside the values
[4] = Metabolic stability in rat microsomes assessed as intrinsic clearance per mg protein; format: ADME, Microsome
[5] = molecular target: T1, Metabotropic glutamate receptor 1; assay: Agonist activity at rat mGlu1 receptor expressed in HEK293 cells assessed as increase in intracellular calcium by FLIPR assay; format: functional, cell-based
Summary of the method: as §1

[6] = Cmax in rat plasma at 10 mg/kg, po; format: ADME, organism-based; set-up: dose 10 mg/kg, route oral
Summary of the method: (§2)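 Wistar rats, two per group, fitted with implanted jugular vein catheters. These catheters were used for the iv bolus and for blood sampling. Blood was drawn at 0.3, 0.5, 1, 2, 4, 8 and 24 h after iv or po administration for the plasma pharmacokinetic parameters.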

Rattus norvegicus = assay: Volume of distribution in rat at 10 mg/kg, iv and po; format: ADME, organism-based; set-up: dose 10 mg/kg, route oral; conditions: in vivo
Summary of the method: as §2

[7] = Half life in rat at 10 mg/kg, iv and po; format: ADME, organism-based; set-up: dose 10 mg/kg, route oral; conditions: in vivo
Summary of the method: as §2

[8] = Cmax in rat plasma at 6 mg/kg, po; format: ADME, organism-based; set-up: dose 6 mg/kg, route oral
Summary of the method: as §2

[9] = Clearance in rat at 3 mg/kg, iv and 6 mg/kg, po; format: ADME, organism-based; conditions: in vivo
Summary of the method: as §2

[10] = Volume of distribution in rat at 3 mg/kg, iv and 6 mg/kg, po; format: ADME, organism-based; conditions: in vivo, read-out: Vdss
Summary of the method: as §2

[11] = Half life in rat at 3 mg/kg, iv and 6 mg/kg, po; format: ADME, organism-based; conditions: in vivo
Summary of the method: as §2

[12] = Half life in rat at 5 mg/kg, iv and 10 mg/kg, po; format: ADME, organism-based; conditions: in vivo
Summary of the method: as §2

[13] = Clearance in rat at 5 mg/kg, iv and 10 mg/kg, po; format: ADME, organism-based; conditions: in vivo
Summary of the method: as §2

[14] = Volume of distribution in rat at 5 mg/kg, iv and 10 mg/kg, po; format: ADME, organism-based; conditions: in vivo, read-out: Vdss
Summary of the method: as §2

[15] = Clearance in rat at 1 mg/kg, iv and 10 mg/kg, po; format: ADME, organism-based; conditions: in vivo
Summary of the method: as §2

[16] = Ratio of drug level in brain to plasma in rat at 1 mg/kg, iv and 6 mg/kg, po; format: ADME, organism-based; conditions: in the assay text read “10 mg/kg” for “6 mg/kg”, read-out: BPR
Summary of the method: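 Brain/plasma ratio came from iv infusion in Wistar rats, two per group, at 1 mg/kg/h via catheter. Blood was sampled sublingually at 1, 3 and 5 h after administration. Brain tissue was taken by decapitation under isoflurane anaesthesia.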

[17] = Volume of distribution in rat at 1 mg/kg, iv and 10 mg/kg, po; format: ADME, organism-based; conditions: in vivo, read-out: Vdss
Summary of the method: as §2

[18] = Half life in rat at 1 mg/kg, iv and 10 mg/kg, po; format: ADME, organism-based; conditions: in vivo
Summary of the method: as §2

T1 sequence (P23385 whole entry): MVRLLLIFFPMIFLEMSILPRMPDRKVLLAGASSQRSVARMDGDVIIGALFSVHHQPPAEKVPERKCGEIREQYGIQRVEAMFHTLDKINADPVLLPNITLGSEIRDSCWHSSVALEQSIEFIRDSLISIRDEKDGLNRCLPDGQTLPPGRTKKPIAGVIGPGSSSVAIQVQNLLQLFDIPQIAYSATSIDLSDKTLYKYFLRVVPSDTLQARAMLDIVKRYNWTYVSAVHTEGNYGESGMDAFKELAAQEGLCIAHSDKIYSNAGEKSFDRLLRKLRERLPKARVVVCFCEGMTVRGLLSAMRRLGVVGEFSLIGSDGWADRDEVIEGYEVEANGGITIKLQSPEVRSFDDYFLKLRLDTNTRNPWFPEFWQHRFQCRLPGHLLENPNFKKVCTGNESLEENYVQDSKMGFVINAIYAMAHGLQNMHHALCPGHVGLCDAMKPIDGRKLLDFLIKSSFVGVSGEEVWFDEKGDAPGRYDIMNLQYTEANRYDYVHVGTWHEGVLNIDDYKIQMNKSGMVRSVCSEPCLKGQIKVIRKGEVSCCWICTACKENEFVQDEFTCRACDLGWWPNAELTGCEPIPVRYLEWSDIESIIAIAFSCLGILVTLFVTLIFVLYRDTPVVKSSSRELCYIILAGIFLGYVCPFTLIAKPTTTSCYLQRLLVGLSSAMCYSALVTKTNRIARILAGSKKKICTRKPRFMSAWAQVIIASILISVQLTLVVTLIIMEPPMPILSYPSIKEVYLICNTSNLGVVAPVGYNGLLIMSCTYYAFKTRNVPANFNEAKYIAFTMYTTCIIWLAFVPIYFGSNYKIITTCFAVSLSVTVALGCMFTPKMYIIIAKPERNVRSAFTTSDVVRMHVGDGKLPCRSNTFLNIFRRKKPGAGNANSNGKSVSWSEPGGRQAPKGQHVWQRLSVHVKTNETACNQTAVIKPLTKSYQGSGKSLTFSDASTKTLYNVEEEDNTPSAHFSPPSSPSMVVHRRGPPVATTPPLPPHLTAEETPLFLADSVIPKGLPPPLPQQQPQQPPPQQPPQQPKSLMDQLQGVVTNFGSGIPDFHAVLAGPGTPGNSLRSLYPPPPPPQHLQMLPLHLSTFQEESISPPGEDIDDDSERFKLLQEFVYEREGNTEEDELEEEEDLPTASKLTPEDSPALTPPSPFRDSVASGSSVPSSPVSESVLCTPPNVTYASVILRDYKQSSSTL

| SMILES | EC50 [1] [nM] | Activity [2] [%] | Activity [3] [%] | clearance [4] [µL/min/mg] | EC50 ([5]; read-out: EC50) [nM] | other results |
| --- | --- | --- | --- | --- | --- | --- |
| O=C(Nc1ncc(C(F)(F)F)o1)C1c2ccccc2Oc2ccccc21 | 394 | 104 | 3060 | 50 | – | – |
| O=C(Nc1nc(C(F)(F)F)co1)C1c2ccc(F)cc2Oc2cc(F)ccc21 | – | – | – | 38 | – | EC50 ([5]; hek293): Not Active |
| O=C(Nc1ncc(C(F)(F)F)o1)C1c2ccccc2Oc2c(F)cccc21 (racemic) | 131 | 50 | 910 | 32 | – | – |
| O=C(Nc1ncc(C(F)(F)F)o1)C1c2cccc(F)c2Oc2c(F)cccc21 | 162 | 36 | 568 | 12 | 25 | – |
| O=C(Nc1ncc(C(F)(F)F)o1)C1c2ccccc2Oc2ccc(F)cc21 (racemic) | 67 | 57 | 1220 | 40 | 20 | – |
| Cc1nc(NC(=O)C2c3ccccc3Oc3ccccc32)no1 | 220 | 100 | – | 42 | 52 | Cmax [6]: 1330 ng/mL; Vdss (Rattus norvegicus): 1.7 L/kg; half-life [7]: 19.2 min |
| O=C(Nc1ncc(C(F)(F)F)o1)C1c2ccc(F)cc2Oc2cc(F)ccc21 | – | – | – | – | – | EC50 ([5]; hek293): Not Active |
| O=C(Nc1nc(C(F)(F)F)co1)C1c2cc(F)ccc2Oc2ccc(F)cc21 | 90 | 48 | 300 | 9 | – | Cmax [8]: 1810 ng/mL; clearance [9]: 7.4 mL/min/kg; Vd [10]: 0.9 L/kg; half-life [11]: 148 min |
| O=C(Nc1nc(C(F)(F)F)co1)C1c2ccccc2Oc2c(F)cccc21 (racemic) | 102 | 84 | 1190 | 33 | 19 | Cmax [6]: 1440 ng/mL; half-life [12]: 222 min; clearance [13]: 3.3 mL/min/kg; Vd [14]: 0.99 L/kg |
| O=C(Nc1nc(C(F)(F)F)co1)C1c2ccccc2Oc2ccc(F)cc21 (racemic) | – | 63 | – | 61 | 40 | – |
| O=C(Nc1nc(C(F)(F)F)co1)C1c2cccc(F)c2Oc2c(F)cccc21 | 161 | 51 | 707 | 18 | 47 | Cmax [6]: 2070 ng/mL; clearance [15]: 3.79 mL/min/kg; Kp [16]: 0.2; Vd [17]: 0.43 L/kg; half-life [18]: 234 min |
| O=C(Nc1nc(C(F)(F)F)co1)C1c2ccccc2Oc2ccccc21 | 202 | 86 | 1130 | 108 | – | Cmax [6]: 1330 ng/mL; Vdss (Rattus norvegicus): 0.67 L/kg; half-life [7]: 54.6 min |
| O=C(Nc1ncc(C(F)(F)F)o1)C1c2ccccc2Oc2cc(F)ccc21 (racemic) | – | – | – | 28 | – | EC50 ([5]; hek293): Not Active |
| O=C(Nc1nc(C(F)(F)F)co1)C1c2ccccc2Oc2cc(F)ccc21 (racemic) | 260 | 50 | 570 | 34 | 40 | – |
